Structures are written as SMILES.

A short description of series [1]: Drug level in cell culture medium treated with ketoprofen at 1 mM measured at 6 hrs by LC-MS/MS analysis in absence of acyl glucuronidation inhibitor (-)-borneol. In kind it is physicochemical. The note with it: 1000 µM.
Series [2] concerns Nucleic Acid. As to the kind of experiment: Ratio of drug level in human hepatocytes to HEK293 cells expressing UGT1A3 treated with ketoprofen at 1 mM. The note with it: 1000 µM. In kind it is ADME, cell-based, Hepatocyte. The procedure, abridged:
(§1)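 Acyl glucuronide in cell fraction (pmol/2 x 10^5 cells) by LC-MS/MS after 6 h exposure in human hepatocytes without (-)-borneol, set against HEK/UGT1A3 cells (2 x 10^5 cells/well, DMEM with 0.5% FBS) exposed to the same drug level; cells pelleted at 3000 x g, resuspended in PBS, extracted with methanol/acetic acid.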

A short description of series [3]: Drug level in cell culture medium treated with ketoprofen at 1 mM measured at 6 hrs by LC-MS/MS analysis in presence of acyl glucuronidation inhibitor (-)-borneol. In kind it is physicochemical. The note with it: 1000 µM.
Series [4] deals with Hepatocyte. The series is described as follows: Drug level in human hepatocytes assessed per 2 x 10^5 cells treated with ketoprofen at 1 mM measured at 6 hrs by LC-MS/MS analysis in presence of acyl glucuronidation inhibitor (-)-borneol. Type of series: ADME, cell-based. The settings on record: 1000 µM.
The target in series [5] is T1, UDP-glucuronosyltransferase 1A3 (Homo sapiens, UniProt P35503).
T1 sequence (P35503 whole entry): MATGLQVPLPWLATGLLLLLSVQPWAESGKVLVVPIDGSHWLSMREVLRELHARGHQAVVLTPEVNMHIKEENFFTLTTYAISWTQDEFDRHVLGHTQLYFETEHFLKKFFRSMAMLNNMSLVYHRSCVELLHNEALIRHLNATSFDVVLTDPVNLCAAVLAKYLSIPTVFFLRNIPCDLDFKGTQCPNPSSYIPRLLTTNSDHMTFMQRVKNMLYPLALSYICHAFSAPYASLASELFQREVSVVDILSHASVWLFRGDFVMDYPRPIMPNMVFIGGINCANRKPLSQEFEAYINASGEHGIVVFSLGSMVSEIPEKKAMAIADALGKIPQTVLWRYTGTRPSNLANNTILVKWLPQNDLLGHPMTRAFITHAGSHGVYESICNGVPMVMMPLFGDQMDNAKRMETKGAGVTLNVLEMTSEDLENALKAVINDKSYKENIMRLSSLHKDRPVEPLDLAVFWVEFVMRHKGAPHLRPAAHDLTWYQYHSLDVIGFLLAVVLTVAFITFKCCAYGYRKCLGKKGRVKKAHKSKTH
The series is described as follows: Activity of human UGT1A3 expressed in HEK293 cells assessed as enzyme-mediated compound formation in cell culture medium treated with ketoprofen at 1 mM by LC-MS/MS analysis. In kind it is ADME, cell-based. The settings on record: hek293, 1000 µM, TDE = time-dependent effect. A digest of the protocol:
(§2)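 HEK293 stably expressing human UGT1A3 (G418-selected), 2 x 10^5 cells/well in 1 mL DMEM with 0.5% FBS, exposed immediately to drug for 6, 12 or 24 h; DMSO ≤0.1% final. Cells and medium separated by centrifugation, cell fraction resuspended in PBS; aliquots mixed 1:1 with methanol/acetic acid (100:1), spun, supernatant analysed by LC-MS/MS. Triplicate determinations, mean ± SD.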

In series [6] the target is T1, UDP-glucuronosyltransferase 1A3. As to the kind of experiment: Activity of human UGT1A3 expressed in HEK293 cells assessed as enzyme-mediated compound formation in cell culture medium treated with ketoprofen at 1 mM measured at 6 to 24 hrs by LC-MS/MS analysis. In kind it is ADME, cell-based. The settings on record: hek293, 1000 µM. The procedure, abridged:
as §2

For series [7] the target is unchanged. As to the kind of experiment: Activity of human UGT1A3 expressed in HEK293 cells assessed as enzyme-mediated compound formation per 2 x 10^5 cells treated with ketoprofen at 1 mM measured at 24 hrs by LC-MS/MS analysis. In kind it is ADME, cell-based. The settings on record: hek293, 24 h, 1000 µM. A digest of the protocol: as §2
The subject of series [8] is Hepatocyte. The series is described as follows: Drug level in human hepatocytes assessed per 2 x 10^5 cells treated with ketoprofen at 1 mM measured at 6 hrs by LC-MS/MS analysis in absence of acyl glucuronidation inhibitor (-)-borneol. In kind it is ADME, cell-based. The settings on record: 1000 µM.
The test system of series [9] is Hepatocyte. The series is described as follows: Drug level in human hepatocytes assessed per 2 x 10^5 cells treated with naproxen at 1 mM measured at 6 hrs by LC-MS/MS analysis in presence of acyl glucuronidation inhibitor (-)-borneol. Type of series: ADME, cell-based. The settings on record: 1000 µM.
Series [10] concerns the target T1, UDP-glucuronosyltransferase 1A3. The series is described as follows: Activity of human UGT1A3 expressed in HEK293 cells assessed as enzyme-mediated compound formation per 2 x 10^5 cells treated with naproxen at 1 mM measured at 24 hrs by LC-MS/MS analysis. In kind it is ADME, cell-based. The note with it: hek293, 24 h, 1000 µM. The procedure, abridged: as §2

Series [11] has the same target. As to the kind of experiment: Activity of human UGT1A3 expressed in HEK293 cells assessed as enzyme-mediated compound formation in cell culture medium treated with naproxen at 1 mM by LC-MS/MS analysis. In kind it is ADME, cell-based. The note with it: hek293, 1000 µM, TDE = time-dependent effect. The procedure, abridged:
as §2

Series [12] in a line: Drug level in cell culture medium treated with naproxen at 1 mM measured at 6 hrs by LC-MS/MS analysis in presence of acyl glucuronidation inhibitor (-)-borneol. In kind it is physicochemical. The settings on record: 1000 µM.
Series [13] addresses T1, UDP-glucuronosyltransferase 1A3. As to the kind of experiment: Activity of human UGT1A3 expressed in HEK293 cells assessed as enzyme-mediated compound formation in cell culture medium treated with naproxen at 1 mM measured at 6 to 24 hrs by LC-MS/MS analysis. The settings on record: hek293, 1000 µM. In kind it is ADME, cell-based. A digest of the protocol: as §2
Series [14] concerns Nucleic Acid. As to the kind of experiment: Ratio of drug level in human hepatocytes to HEK293 cells expressing UGT1A3 treated with naproxen at 1 mM. Type of series: ADME, cell-based, Hepatocyte. The note with it: 1000 µM. A digest of the protocol:
as §1

A short description of series [15]: Drug level in cell culture medium treated with naproxen at 1 mM measured at 6 hrs by LC-MS/MS analysis in absence of acyl glucuronidation inhibitor (-)-borneol. In kind it is physicochemical. The note with it: 1000 µM.
Series [16] deals with Hepatocyte. The series is described as follows: Drug level in human hepatocytes assessed per 2 x 10^5 cells treated with naproxen at 1 mM measured at 6 hrs by LC-MS/MS analysis in absence of acyl glucuronidation inhibitor (-)-borneol. In kind it is ADME, cell-based. The settings on record: 1000 µM.
Series [17] addresses T1, UDP-glucuronosyltransferase 1A3. The series is described as follows: Activity of human UGT1A3 expressed in HEK293 cells assessed as enzyme-mediated compound formation in cell culture medium treated with diclofenac at 0.1 mM measured at 6 to 24 hrs by LC-MS/MS analysis. In kind it is ADME, cell-based. The settings on record: hek293, 100 µM. A digest of the protocol:
as §2

The nature of series [18]: Drug level in cell culture medium treated with diclofenac at 0.1 mM measured at 6 hrs by LC-MS/MS analysis in absence of acyl glucuronidation inhibitor (-)-borneol. Type of series: physicochemical. The settings on record: 100 µM.
In series [19] the test system is Hepatocyte. As to the kind of experiment: Drug level in human hepatocytes assessed per 2 x 10^5 cells treated with diclofenac at 0.1 mM measured at 6 hrs by LC-MS/MS analysis in presence of acyl glucuronidation inhibitor (-)-borneol. Type of series: ADME, cell-based. The note with it: 100 µM.
The nature of series [20]: Drug level in cell culture medium treated with diclofenac at 0.1 mM measured at 6 hrs by LC-MS/MS analysis in presence of acyl glucuronidation inhibitor (-)-borneol. Type of series: physicochemical. The settings on record: 100 µM.
The test system of series [21] is Hepatocyte. The series is described as follows: Drug level in human hepatocytes assessed per 2 x 10^5 cells treated with diclofenac at 0.1 mM measured at 6 hrs by LC-MS/MS analysis in absence of acyl glucuronidation inhibitor (-)-borneol. Type of series: ADME, cell-based. The settings on record: 100 µM.
The target in series [22] is T1, UDP-glucuronosyltransferase 1A3. The series is described as follows: Activity of human UGT1A3 expressed in HEK293 cells assessed as enzyme-mediated compound formation in cell culture medium treated with diclofenac at 0.1 mM by LC-MS/MS analysis. The settings on record: hek293, 100 µM, TDE = time-dependent effect. Type of series: ADME, cell-based. The procedure, abridged:
as §2

Series [23] has the same target. As to the kind of experiment: Activity of human UGT1A3 expressed in HEK293 cells assessed as enzyme-mediated compound formation per 2 x 10^5 cells treated with diclofenac at 0.1 mM measured at 24 hrs by LC-MS/MS analysis. In kind it is ADME, cell-based. The settings on record: hek293, 24 h, 100 µM. The procedure, abridged: as §2

As for `CC(C(=O)O[C@@H]1O[C@H](C(=O)O)[C@@H](O)[C@H](O)[C@H]1O)c1cccc(C(=O)c2ccccc2)c1` (stereo partly drawn), the Drug metabolism in series [1] was 436.8 pmol/mL; in series [3], 54.9 pmol/mL; with Hepatocyte [4], 1.7 pmol; in series [5] it was “tde”; in series [6] it was 6.3 pmol/mL; in series [7], 0.2 pmol. In the series on Hepatocyte [8], this compound yielded a Drug metabolism of 6.8 pmol. For the same compound, the Ratio in the series on Nucleic Acid [2] is recorded as 6.

Take `COc1ccc2cc([C@H](C)C(=O)O[C@@H]3O[C@H](C(=O)O)[C@@H](O)[C@H](O)[C@H]3O)ccc2c1`: the Drug metabolism was 10.3 pmol in the series with Hepatocyte [9]; 4.5 pmol in [10]; “tde” in series [11]; 393.7 pmol/mL in [12]; 137 pmol/mL in series [13]; 1323.9 pmol/mL in series [15]. This compound returned a Drug metabolism in the series with Hepatocyte [16] of 33.6 pmol. Further, the Ratio in the series on Nucleic Acid [14] was 6.

As for `O=C(Cc1ccccc1Nc1c(Cl)cccc1Cl)O[C@@H]1O[C@H](C(=O)O)[C@@H](O)[C@H](O)[C@H]1O`, the Drug metabolism in series [17] was 104 pmol/mL; in series [18] it was 2816.1 pmol/mL; with Hepatocyte [19] it was 15.1 pmol; in series [20] it was 610.5 pmol/mL; in the series on Hepatocyte [21], 59.6 pmol; in [22], “tde”. Besides, the Drug metabolism in series [23] is given as 3.8 pmol.

The values above are taken from ChEMBL document CHEMBL3526116, “Toxicological evaluation of acyl glucuronides of nonsteroidal anti-inflammatory drugs using human embryonic kidney 293 cells stably expressing human UDP-glucuronosyltransferase and human hepatocytes” (Drug Metab Dispos, 2011).
